ChEMBL document CHEMBL5126501, “Therapeutic potential for coxibs-nitric oxide releasing hybrids in cystic fibrosis” (Eur J Med Chem, 2021)

Columns and labels:
Liver [1] = experiment: NO releasing activity in rat liver homogenate assessed as nitrite formation measured after 120 mins; format: ADME, tissue-based; conditions: tissue homogenate, 2 h
In short: (§1)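 Compounds were incubated in rat liver homogenate. Inorganic nitrite and nitrate, the stable NO metabolites, were quantified over time, with the reading taken at 120 min of incubation.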

Liver [2] = experiment: NO releasing activity in rat liver homogenate assessed as nitrate formation measured after 120 mins; format: ADME, tissue-based; conditions: tissue homogenate, 2 h; in short: as §1
Mus musculus [3] = experiment: Analgesic activity against acetic acid induced mouse model assessed as number of writhes at 20 mg/kg, po measured after 30 mins by abdominal constriction test; format: functional; conditions: 0.5 h
In short: (§2)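 Mice were dosed orally, with carboxymethylcellulose (CMC) as vehicle, 30 min before an acetic acid (0.6%) challenge. Abdominal constrictions (writhes) were counted. Values are means of at least seven mice, and percent writhing reduction is relative to vehicle-treated mice. Statistics were P<0.05 and P<0.01 versus vehicle.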

[4] = target: T1, Prostaglandin G/H synthase 2 (Homo sapiens) (UniProt P35354); experiment: Inhibition of human recombinant COX-2 assessed as […] production at 10 uM using arachidonic acid as substrate preincubated for 10 mins followed by substrate addition and measured after 2 mins by enzyme immunoassay relative to control; conditions: time 12.0 min
T1 sequence (whole entry): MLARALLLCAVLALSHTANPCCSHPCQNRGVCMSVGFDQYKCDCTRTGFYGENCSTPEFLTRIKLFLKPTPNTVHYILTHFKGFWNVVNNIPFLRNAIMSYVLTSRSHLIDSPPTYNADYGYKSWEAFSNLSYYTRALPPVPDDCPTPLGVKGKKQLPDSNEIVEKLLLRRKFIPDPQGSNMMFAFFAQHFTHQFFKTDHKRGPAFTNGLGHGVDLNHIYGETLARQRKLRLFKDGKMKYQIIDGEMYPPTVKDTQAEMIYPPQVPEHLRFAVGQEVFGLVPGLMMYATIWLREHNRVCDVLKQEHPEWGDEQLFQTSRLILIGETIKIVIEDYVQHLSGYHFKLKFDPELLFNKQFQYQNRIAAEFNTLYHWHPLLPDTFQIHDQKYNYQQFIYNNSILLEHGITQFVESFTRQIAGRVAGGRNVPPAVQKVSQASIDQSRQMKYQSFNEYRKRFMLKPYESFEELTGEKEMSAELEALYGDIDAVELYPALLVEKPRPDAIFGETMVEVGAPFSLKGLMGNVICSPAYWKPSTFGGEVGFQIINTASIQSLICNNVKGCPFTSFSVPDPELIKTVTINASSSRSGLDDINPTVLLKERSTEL
In short: (§3)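 PGE2 production was measured with test compound and compared with control samples to give % inhibition. Values are means of n = 3 experiments. IC50 was obtained by fitting a sigmoidal dose–response equation with variable slope.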

Aorta [5] = experiment: Vasorelaxant activity in KCl induced normotensive Wistar rat endothelium-denuded aortic rings contraction assessed as decrease in contractile tone; format: functional, tissue-based
In short: (§4)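 Rat aortic rings were precontracted with KCl. Vasorelaxing efficacy (Emax) is the % reversal of the KCl-induced vasoconstriction. Potency is pIC50, the −log of the molar concentration giving 50% of Emax. ODQ was used to check for NO dependence.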

Mus musculus [6] = experiment: Analgesic activity against acetic acid induced mouse model assessed as reduction in writhing at 20 mg/kg, po by abdominal constriction test; format: functional; set-up: scale not given: the % may be the effect or the level left; in short: as §2
Mus musculus [7] = experiment: Analgesic activity against acetic acid induced mouse model assessed as reduction in writhing at 10 mg/kg, po by abdominal constriction test; format: functional; set-up: scale not given: the % may be the effect or the level left; in short: as §2
Aorta [8] = experiment: Vasorelaxant activity in KCl induced normotensive Wistar rat endothelium-denuded aortic rings contraction assessed as maximal vasorelaxing response at 10 uM relative to control; format: functional; in short: as §4
Mus musculus [9] = experiment: Analgesic activity against acetic acid induced mouse model assessed as number of writhes at 40 mg/kg, po measured after 30 mins by abdominal constriction test; format: functional; conditions: 0.5 h; in short: as §2
Mus musculus [10] = experiment: Analgesic activity against acetic acid induced mouse model assessed as number of writhes at 10 mg/kg, po measured after 30 mins by abdominal constriction test; format: functional; conditions: 0.5 h; in short: as §2
Mus musculus [11] = experiment: Analgesic activity against acetic acid induced mouse model assessed as number of writhes at 5 mg/kg, po measured after 30 mins by abdominal constriction test; format: functional; conditions: 0.5 h
[12] = target: T2, Prostaglandin G/H synthase 1 (Ovis aries, UniProt P05979); experiment: Inhibition of ovine COX-1 assessed as […] production using arachidonic acid as substrate preincubated for 10 mins followed by substrate addition and measured after 2 mins by enzyme immunoassay; in short: as §3
T2 sequence (P05979 whole entry): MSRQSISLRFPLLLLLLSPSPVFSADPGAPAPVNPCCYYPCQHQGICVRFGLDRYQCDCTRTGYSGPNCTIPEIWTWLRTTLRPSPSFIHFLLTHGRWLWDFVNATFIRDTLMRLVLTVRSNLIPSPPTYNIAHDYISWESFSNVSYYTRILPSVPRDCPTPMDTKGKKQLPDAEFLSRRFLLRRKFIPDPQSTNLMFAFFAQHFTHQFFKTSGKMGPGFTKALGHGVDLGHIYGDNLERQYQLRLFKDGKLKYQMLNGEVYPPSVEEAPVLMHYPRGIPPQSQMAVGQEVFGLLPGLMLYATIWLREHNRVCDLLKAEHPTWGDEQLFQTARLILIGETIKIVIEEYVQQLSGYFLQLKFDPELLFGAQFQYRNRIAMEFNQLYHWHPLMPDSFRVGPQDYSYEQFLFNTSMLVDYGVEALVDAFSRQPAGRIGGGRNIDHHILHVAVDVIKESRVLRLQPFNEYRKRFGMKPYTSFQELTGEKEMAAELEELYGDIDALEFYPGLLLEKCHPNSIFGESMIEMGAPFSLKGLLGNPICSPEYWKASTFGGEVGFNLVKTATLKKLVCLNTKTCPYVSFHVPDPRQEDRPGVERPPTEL

Mus musculus [13] = experiment: Analgesic activity against acetic acid induced mouse model assessed as reduction in writhing at 40 mg/kg, po by abdominal constriction test; format: functional; set-up: scale not given: the % may be the effect or the level left; in short: as §2
Mus musculus [14] = experiment: Analgesic activity against acetic acid induced mouse model assessed as reduction in writhing at 5 mg/kg, po by abdominal constriction test; format: functional; set-up: scale not given: the % may be the effect or the level left
Mus musculus [15] = experiment: Analgesic activity against acetic acid induced mouse model assessed as number of writhes at 1 mg/kg, po measured after 30 mins by abdominal constriction test; format: functional; conditions: 0.5 h; in short: as §2
Mus musculus [16] = experiment: Analgesic activity against acetic acid induced mouse model assessed as number of writhes at 3 mg/kg, po measured after 30 mins by abdominal constriction test; format: functional; conditions: 0.5 h; in short: as §2
Mus musculus [17] = experiment: Analgesic activity against acetic acid induced mouse model assessed as reduction in writhing at 3 mg/kg, po by abdominal constriction test; format: functional; set-up: scale not given: the % may be the effect or the level left; in short: as §2
Mus musculus [18] = experiment: Analgesic activity against acetic acid induced mouse model assessed as reduction in writhing at 1 mg/kg, po by abdominal constriction test; format: functional; set-up: scale not given: the % may be the effect or the level left; in short: as §2

SMILES: COc1ccc2cc([C@H](C)C(=O)OCCCCO[N+](=O)[O-])ccc2c1 [NAPROXCINOD]
- Activity (Liver [1]): 28 µM
- Activity (Liver [2]): 340.1 µM

SMILES: Cc1c(CC(=O)NCCO[N+](=O)[O-])cc(-c2ccc(S(N)(=O)=O)cc2)n1-c1ccc(F)cc1
- Activity (Mus musculus [3]): 15.8
- inhibition [4]: 16%
- IC50 (Aorta [5]): 1.51 µM
- Activity (Mus musculus [6]): 53%
- Activity (Mus musculus [7]): 44.9%
- Emax at 10 µM (Aorta [8]): 74.9%
- Activity (Mus musculus [9]): 16.7
- Activity (Mus musculus [10]): 18.5
- Activity (Mus musculus [11]): 26.7
- IC50 [12]: > 10 µM
- Activity (Mus musculus [13]): 50.3%
- Activity (Mus musculus [14]): 20.5%

SMILES: Cc1c(CC(=O)NCCO)cc(-c2ccc(S(N)(=O)=O)cc2)n1-c1cccc(F)c1
- inhibition [4]: 15%

SMILES: Cc1c(CC(=O)NCCO)cc(-c2ccc(S(N)(=O)=O)cc2)n1-c1ccc(F)cc1
- inhibition [4]: 18%

SMILES: Cc1c(CC(=O)NCCO[N+](=O)[O-])cc(-c2ccc(S(N)(=O)=O)cc2)n1-c1cccc(F)c1
- Activity (Mus musculus [15]): 21.8
- inhibition [4]: 45%
- Activity (Mus musculus [16]): 19.4
- IC50 (Aorta [5]): 3.24 µM
- Activity (Mus musculus [7]): 50.3%
- Emax at 10 µM (Aorta [8]): 67.5%
- Activity (Mus musculus [10]): 16.7
- IC50 [12]: > 10 µM
- Activity (Mus musculus [17]): 42.3%
- Activity (Mus musculus [18]): 35.1%
